Source: ChEMBL document CHEMBL1275331, “Discovery of a novel 5-HT(3) antagonist/5-HT(1A) agonist 3-amino-5,6,7,8-tetrahydro-2-{4-[4-(quinolin-2-yl)piperazin-1-yl]butyl}quinazolin-4(3H)-one (TZB-30878) as an orally bioavailable agent for irritable bowel syndrome” (J Med Chem, 2010)

Columns and labels:
[1] = molecular target: T1, 5-hydroxytryptamine receptor 3A (Homo sapiens, UniProt P46098); assay: Displacement of [3H]BRL-43694 from human 5HT3 receptor expressed in HEK293 cells by liquid scintillation counting; assay type: cell-based
T1 sequence (P46098 whole entry): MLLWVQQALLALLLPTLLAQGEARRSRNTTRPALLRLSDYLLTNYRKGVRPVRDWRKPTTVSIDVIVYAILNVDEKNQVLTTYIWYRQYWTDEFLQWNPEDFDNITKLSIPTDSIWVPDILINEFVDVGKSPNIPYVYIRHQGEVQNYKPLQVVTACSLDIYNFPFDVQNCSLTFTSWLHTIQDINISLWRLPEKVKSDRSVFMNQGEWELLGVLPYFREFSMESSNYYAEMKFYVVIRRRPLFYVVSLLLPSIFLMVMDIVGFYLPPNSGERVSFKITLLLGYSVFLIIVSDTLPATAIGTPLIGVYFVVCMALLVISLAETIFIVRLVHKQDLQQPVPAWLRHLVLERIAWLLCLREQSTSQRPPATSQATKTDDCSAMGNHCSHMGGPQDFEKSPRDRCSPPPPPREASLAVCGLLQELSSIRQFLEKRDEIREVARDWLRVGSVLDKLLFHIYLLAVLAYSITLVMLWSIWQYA
How it was run: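 HEK-293 membranes expressing human 5-HT3 were incubated with 0.5 nmol/L [3H]BRL-43694 (final) for 60 min at 25 °C. Buffer: 50 mM Tris-HCl, 5 mM MgCl2, 1 mM EDTA, pH 7.5. Compound came from 270 μmol/L DMSO stock, diluted in buffer. Filtration was through GF/B presoaked in 0.5% polyethyleneimine, with two cold Tris washes. Run in duplicate or triplicate; percent inhibition calculated.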

[2] = molecular target: T2, 5-hydroxytryptamine receptor 1A (Homo sapiens, UniProt P08908); assay: Displacement of [3H]8-OH-DPAT from human 5HT1A receptor expressed in CHO cells by liquid scintillation counting; assay type: cell-based
T2 sequence (P08908 whole entry): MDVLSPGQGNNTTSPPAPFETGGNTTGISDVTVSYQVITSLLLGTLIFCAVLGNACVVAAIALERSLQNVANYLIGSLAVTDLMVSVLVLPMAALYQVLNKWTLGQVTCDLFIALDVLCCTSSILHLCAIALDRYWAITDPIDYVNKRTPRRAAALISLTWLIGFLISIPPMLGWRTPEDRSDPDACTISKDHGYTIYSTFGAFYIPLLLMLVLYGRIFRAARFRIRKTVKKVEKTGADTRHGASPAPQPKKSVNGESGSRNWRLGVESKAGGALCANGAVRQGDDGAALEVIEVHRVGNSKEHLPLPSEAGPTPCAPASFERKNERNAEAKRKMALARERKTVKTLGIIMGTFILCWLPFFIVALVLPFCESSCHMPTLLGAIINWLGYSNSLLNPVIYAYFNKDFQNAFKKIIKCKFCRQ
How it was run: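 CHO-cell membranes with human 5-HT1A were incubated with 0.25 nmol/L [3H]8-OH-DPAT (final) for 60 min at 27 °C. Buffer: 50 mM Tris-HCl, 10 mM MgSO4, 0.5 mM EDTA, 0.1% ascorbic acid, pH 7.4. Compound came from 270 μmol/L DMSO stock, diluted in buffer. Filtration was through GF/C presoaked in 0.3% polyethyleneimine, with two cold Tris washes. Run in duplicate or triplicate; percent inhibition of binding calculated.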

SMILES | IC50 [1] | IC50 [2]
Nn1c(CCCCN2CCN(c3nc4ccccc4c4c3CCCC4)CC2)nc2c(c1=O)CCCC2 | > 100 nM | > 100 nM
Nn1c(CCCCN2CCN(c3ccc4ccccc4n3)CC2)nc2cc(F)ccc2c1=O | > 100 nM | < 10 nM
Nn1c(SCCCN2CCN(c3ccc4ccccc4n3)CC2)nc2cc([N+](=O)[O-])ccc2c1=O | > 100 nM | 1.3 nM
Nn1c(CCCCN2CCN(c3nc4ccccc4c4c3CCC4)CC2)nc2c(c1=O)CCCC2 | > 100 nM | 62.3 nM
Nn1c(CCCCCN2CCN(c3ccc4ccccc4n3)CC2)nc2c(c1=O)CCCC2 | > 100 nM | 7.6 nM
Cc1cc2ccccc2nc1N1CCN(CCCCc2nc3c(c(=O)n2N)CCCC3)CC1 | > 100 nM | 96 nM
Cc1sc2nc(SCCCN3CCN(c4nc5ccccc5s4)CC3)n(N)c(=O)c2c1C | 87.6 nM | 66.6 nM
Nn1c(CCCCN2CCN(c3ccc4ccccc4n3)CC2)nc2cccc(Cl)c2c1=O | > 100 nM | < 10 nM
Nn1c(CCN2CCN(c3ccc4ccccc4n3)CC2)nc2c(c1=O)CCCC2 | > 100 nM | > 100 nM
Nn1c(CCCCN2CCN(c3ccc4ccccc4n3)CC2)nc2cc(Cl)ccc2c1=O | > 100 nM | 18 nM
Cc1sc2nc(SCCCN3CCN(c4ccc5ccccc5n4)CC3)[nH]c(=O)c2c1C | > 100 nM | > 100 nM
Nn1c(CCCCN2CCN(c3ccc4cc(O)ccc4n3)CC2)nc2c(c1=O)CCCC2 | > 100 nM | 59.3 nM
Cc1sc2nc(SCCCN3CCN(c4nc5ccccc5c5ccccc45)CC3)n(N)c(=O)c2c1C | > 100 nM | 55.4 nM
Nn1c(CCCCN2CCN(c3ccc4ccccc4n3)CC2)nc2c(c1=O)CCCCC2 | 84.8 nM | < 10 nM
Nn1c(SCCCN2CCN(c3ccc4ccccc4n3)CC2)nc2ncccc2c1=O | 64.8 nM | < 1 nM

These reach a lower IC50 [1]. Values come first.

IC50 [1] | IC50 [2] | SMILES
62.1 nM | < 1 nM | Nn1c(CCCCN2CCN(c3ccc4ccccc4n3)CC2)nc2c(c1=O)CCC2
61 nM | < 1 nM | Nn1c(SCCCN2CCN(c3ccc4ccccc4n3)CC2)nc2cccnc2c1=O
55.2 nM | 46.6 nM | Nn1c(CCCCN2CCN(c3ccc4ccc(O)cc4n3)CC2)nc2c(c1=O)CCCC2
52.6 nM | 96.4 nM | Nn1c(CCCCN2CCN(c3nc4ccccc4cc3O)CC2)nc2c(c1=O)CCCC2
46.5 nM | < 10 nM | Nn1c(CCCCN2CCN(c3ccc4ccccc4n3)CC2)nc2c(c1=O)CC(O)CC2 (centres undefined)
26.7 nM | < 10 nM | Cc1sc2nc(CCCCN3CCN(c4ccc5ccccc5n4)CC3)n(N)c(=O)c2c1C
15.6 nM | < 10 nM | Cc1cccc2c(=O)n(N)c(CCCCN3CCN(c4ccc5ccccc5n4)CC3)nc12
